# Published values of several laboratories.
# Each line is one published result; the experiments were not run side by side.
# Effect on: cell growth or viability
SMILES,cell line,technique,concentration,time,measurement,value
Cc1nc(Nc2ncc(C(=O)Nc3c(C)cccc3Cl)s2)cc(N2CC[C@H](O)C2)n1,OCI-Ly7,ATP luminescence,10 µM,72 h,inhibition,57%
CC1(C)C[C@H]2[C@H]1CC[C@]1(C)CCC[C@@]2(n2cc(C(=O)O)nn2)C1,HT-29,CCK-8,10 µM,,inhibition,< 50%
CCC(=O)NCc1ccc(-c2cnc(C3CN(C(=O)c4ccc(NC(=O)[C@@H]5CC(C)(C)CN5)s4)C3)s2)c2ccccc12,IMR-90,SRB,,7 days,GI50,> 10 µM
O=c1c2cc(Cl)ccc2nc(-c2ccccc2)n1N=Cc1ccc(Cl)cc1Cl,LLC-PK1,MTT,,72 h,IC50,264 µM
C=C(NC(=O)C(=C)NC(=O)c1csc(C2=N[C@@H]3c4csc(n4)[C@H]4NC(=O)c5csc(n5)[C@H]([C@](C)(O)[C@@H](C)O)NC(=O)[C@H]5CSC(=N5)/C(=C/C)NC(=O)[C@H]([C@@H](C)O)NC(=O)c5csc(n5)[C@]3(CC2)NC(=O)[C@H](C)NC(=O)C(=C)NC(=O)[C@H](C)NC(=O)[C@H]([C@@H](C)CC)N[C@@H]2C=Cc3c([C@H](C)O)cc(nc3[C@H]2O)C(=O)O[C@@H]4C)n1)C(N)=O,SQ20B,,,,EC50,0.7 µM
CC1(C)C[C@H]2[C@H]1CC[C@]1(C)CCC[C@@]2(n2cc(C(=O)Nc3ccc(Cl)cc3)nn2)C1,HT-29,CCK-8,50 µM,,inhibition,16.8%
O=c1c2cc(Cl)ccc2nc(-c2ccccc2)n1N=Cc1ccc2c(c1)OCO2,LLC-PK1,MTT,,72 h,IC50,60.2 µM
CC1(C)C[C@H]2[C@H]1CC[C@]1(C)CCC[C@@]2(n2cc(C(=O)NCCN)nn2)C1,HT-29,CCK-8,10 µM,,inhibition,53.4%
O=c1c2cc(Cl)ccc2nc(-c2ccccc2)n1N=Cc1cccnc1,LLC-PK1,MTT,,72 h,IC50,326 µM
